Measured values published in the array DNA melting data of Ke et al. (doi:10.1101/2024.01.08.574731).

How the values were obtained:
[1] = folding enthalpy; higher = less favourable; fluorescence melt of hairpins on a sequencing array, two-state fit; conditions: sodium 0.088 M
Procedure, shortened: (§1)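 Folding enthalpy and melting temperature were estimated with bootstrapped two-state fits and combined across four replicates by inverse-variance weighting, with fitted temperatures raised by 9.35 °C to match UV melts. The data were Cy3 fluorescence of library hairpins, with annealed Cy3 and quencher oligos, on a sequenced MiSeq flow cell in 50 mM Na-HEPES pH 8.0, 25 mM NaCl, imaged in 2.5 °C steps up to 60 °C and normalised to pre-quench Cy3 and control constructs.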

[2] = melting temperature; fluorescence melt of hairpins on a sequencing array, two-state fit, raised by 9.35 °C to match UV melts; conditions: sodium 0.088 M
Procedure, shortened: as §1

Sequence: GATCACCAGGGTGATC ((((((....))))))
- folding enthalpy [1]: -36.5 kcal/mol
- Tm [2]: 62.2 °C

Sequence: GATCACCATGTGATC ((((((...))))))
- folding enthalpy [1]: -33 kcal/mol
- Tm [2]: 59.2 °C

Sequence: GATCACCCACGTGATC ((((((....))))))
- folding enthalpy [1]: -47 kcal/mol
- Tm [2]: 56.5 °C

Sequence: GATCACCCATGTGATC ((((((....))))))
- folding enthalpy [1]: -33.8 kcal/mol
- Tm [2]: 55.7 °C

Sequence: GATCACCCCAGTGATC ((((((....))))))
- folding enthalpy [1]: -44.7 kcal/mol
- Tm [2]: 60 °C

Sequence: GATCACCGAAAGGTTATC (((.(((....))).)))
- folding enthalpy [1]: -27.7 kcal/mol
- Tm [2]: 40.4 °C

Sequence: GATCACCGGAGTGATC ((((((....))))))
- folding enthalpy [1]: -41.2 kcal/mol
- Tm [2]: 57.7 °C

Sequence: GATCACCGTAGTGATC ((((((....))))))
- folding enthalpy [1]: -51.1 kcal/mol
- Tm [2]: 57 °C

Sequence: GATCACCTGAGTGATC ((((((....))))))
- folding enthalpy [1]: -35.8 kcal/mol
- Tm [2]: 57 °C

Sequence: GATCACCTGGTGATC ((((((...))))))
- folding enthalpy [1]: -33.1 kcal/mol
- Tm [2]: 58.1 °C

Sequence: GATCACCTTAGTGATC ((((((....))))))
- folding enthalpy [1]: -39.1 kcal/mol
- Tm [2]: 59.3 °C

Sequence: GATCACGAAAGTGCTATC ((((((....)))..)))
- folding enthalpy [1]: -12.1 kcal/mol
- Tm [2]: 26.1 °C

Sequence: GATCACGAACGTGATC ((((((....))))))
- folding enthalpy [1]: -42.4 kcal/mol
- Tm [2]: 67.3 °C

Sequence: GATCACGACCGTGATC ((((((....))))))
- folding enthalpy [1]: -46.1 kcal/mol
- Tm [2]: 63.6 °C

Sequence: GATCACGCAGGTGATC ((((((....))))))
- folding enthalpy [1]: -39.6 kcal/mol
- Tm [2]: 64.2 °C

Sequence: GATCACGCCGGTGATC ((((((....))))))
- folding enthalpy [1]: -38.7 kcal/mol
- Tm [2]: 60.7 °C

Sequence: GATCACGGCCGTGATC ((((((....))))))
- folding enthalpy [1]: -49.1 kcal/mol
- Tm [2]: 66.3 °C

Sequence: GATCACGTCGGTGATC ((((((....))))))
- folding enthalpy [1]: -36.5 kcal/mol
- Tm [2]: 59.7 °C

Sequence: GATCACGTGCGTGATC ((((((....))))))
- folding enthalpy [1]: -45.1 kcal/mol
- Tm [2]: 59.7 °C

Sequence: GATCACTACTGTGATC ((((((....))))))
- folding enthalpy [1]: -42 kcal/mol
- Tm [2]: 56.5 °C

Sequence: GATCACTAGCGTGATC ((((((....))))))
- folding enthalpy [1]: -41.8 kcal/mol
- Tm [2]: 55.1 °C

Sequence: GATCACTATAGTGATC ((((((....))))))
- folding enthalpy [1]: -38.1 kcal/mol
- Tm [2]: 58.8 °C

Sequence: GATCACTCAGTGATC ((((((...))))))
- folding enthalpy [1]: -35.5 kcal/mol
- Tm [2]: 58.3 °C

Sequence: GATCACTCTGTGATC ((((((...))))))
- folding enthalpy [1]: -35.8 kcal/mol
- Tm [2]: 61.6 °C

Sequence: GATCACTGAAGTGATC ((((((....))))))
- folding enthalpy [1]: -36.4 kcal/mol
- Tm [2]: 56.8 °C

Sequence: GATCACTGCGTGATC ((((((...))))))
- folding enthalpy [1]: -26.3 kcal/mol
- Tm [2]: 61 °C

Sequence: GATCACTTAGTGATC ((((((...))))))
- folding enthalpy [1]: -37 kcal/mol
- Tm [2]: 58.6 °C

Sequence: GATCACTTCAGTGATC ((((((....))))))
- folding enthalpy [1]: -46.6 kcal/mol
- Tm [2]: 63.9 °C

Sequence: GATCACTTGCGTGATC ((((((....))))))
- folding enthalpy [1]: -40.7 kcal/mol
- Tm [2]: 55.9 °C

Sequence: GATCAGAATCCTGATC ((((((....))))))
- folding enthalpy [1]: -31 kcal/mol
- Tm [2]: 46.9 °C

Sequence: GATCAGACGTCTGATC ((((((....))))))
- folding enthalpy [1]: -60.5 kcal/mol
- Tm [2]: 55 °C

Sequence: GATCAGACTCTGATC ((((((...))))))
- folding enthalpy [1]: -35 kcal/mol
- Tm [2]: 47.1 °C

Sequence: GATCAGAGTCTGATC ((((((...))))))
- folding enthalpy [1]: -39.1 kcal/mol
- Tm [2]: 47.4 °C

Sequence: GATCAGATAACTGATC ((((((....))))))
- folding enthalpy [1]: -34.5 kcal/mol
- Tm [2]: 46.8 °C

Sequence: GATCAGATCACTGATC ((((((....))))))
- folding enthalpy [1]: -28.6 kcal/mol
- Tm [2]: 49.9 °C

Sequence: GATCAGATCTCTGATC ((((((....))))))
- folding enthalpy [1]: -40 kcal/mol
- Tm [2]: 50.7 °C

Sequence: GATCAGATTCCTGATC ((((((....))))))
- folding enthalpy [1]: -39 kcal/mol
- Tm [2]: 48.5 °C

Sequence: GATCAGATTCTGATC ((((((...))))))
- folding enthalpy [1]: -29.7 kcal/mol
- Tm [2]: 48.5 °C

Sequence: GATCAGCAGCTGATC ((((((...))))))
- folding enthalpy [1]: -48.4 kcal/mol
- Tm [2]: 48.8 °C

Sequence: GATCAGCCAACTGATC ((((((....))))))
- folding enthalpy [1]: -33.8 kcal/mol
- Tm [2]: 49.6 °C

Sequence: GATCAGCCCTCTGATC ((((((....))))))
- folding enthalpy [1]: -35.3 kcal/mol
- Tm [2]: 50.1 °C

Sequence: GATCAGCCTTCTGATC ((((((....))))))
- folding enthalpy [1]: -37.9 kcal/mol
- Tm [2]: 48.5 °C

Sequence: GATCAGCGAAAGCTTATC (((.(((....))).)))
- folding enthalpy [1]: -20.2 kcal/mol
- Tm [2]: 38.9 °C

Sequence: GATCAGCGACTGATC ((((((...))))))
- folding enthalpy [1]: -33.1 kcal/mol
- Tm [2]: 46.8 °C

Sequence: GATCAGCGCACTGATC ((((((....))))))
- folding enthalpy [1]: -40.4 kcal/mol
- Tm [2]: 52.5 °C

Sequence: GATCAGCGTCTGATC ((((((...))))))
- folding enthalpy [1]: -38.8 kcal/mol
- Tm [2]: 49.9 °C

Sequence: GATCAGCGTGCTGATC ((((((....))))))
- folding enthalpy [1]: -37.1 kcal/mol
- Tm [2]: 67.2 °C

Sequence: GATCAGCTACCTGATC ((((((....))))))
- folding enthalpy [1]: -40 kcal/mol
- Tm [2]: 48.9 °C
